ChEMBL document CHEMBL1127682, “Resolution, absolute stereochemistry, and pharmacology of the S-(+)- and R-(-)-isomers of the apparent partial AMPA receptor agonist (R,S)-2-amino-3-(3-hydroxy-5-phenylisoxazol-4-yl)propionic acid [(R,S)-APPA]” (J Med Chem, 1994)

Key:
[1] = molecular target: Glutamate receptor ionotropic, NMDA 1 (Rattus norvegicus, UniProt P35439); assay: Compound was evaluated for the inhibition of binding of [3H]glycine to NMDA receptor
[2] = molecular target: Glutamate NMDA receptor; assay: Compound was evaluated for the inhibition of binding of [3H]- CPP to NMDA receptor; format: protein-complex assay
[3] = molecular target: Glutamate NMDA receptor; assay: Compound was evaluated for the inhibition of binding of [3H]- MK-801 to NMDA receptor; format: protein-complex assay
[4] = species on record: Rattus norvegicus; assay: The compound was evaluated for agonist sensitivity to antagonist NBQX; format: functional
Method in brief: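 Rat cortical wedges (500-μm, cortex plus corpus callosum) superfused with Mg2+- and Ca2+-free oxygenated Krebs buffer at room temperature; agonist depolarization concentration-response curves recorded with and without 0.5 μM NBQX; pKi calculated from the parallel shift; means ± SEM of at least three experiments.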

[5] = molecular target: T1, Glutamate receptor ionotropic, AMPA (Rattus norvegicus, UniProt P19490+P19491+P19492+P19493); assay: Compound was evaluated for the inhibition of binding of [3H]AMPA to the AMPA receptor; format: protein-complex assay
[6] = molecular target: T1, Glutamate receptor ionotropic, AMPA; assay: Compound was evaluated for the antagonist activity on AMPA receptor in rat cortical wedge preparation; format: functional
[7] = molecular target: Glutamate receptor ionotropic, kainate; assay: Compound was evaluated for the inhibition of binding of [3H]-Kainic acid to kianic acid receptor; format: protein-complex assay
[8] = molecular target: T1, Glutamate receptor ionotropic, AMPA; assay: Compound was evaluated for the agonist activity on AMPA receptor in rat cortical wedge preparation; format: functional

Row | Structure (SMILES) | IC50 [1] [µM] | IC50 [2] [µM] | IC50 [3] [µM] | IC50 [5] [µM] | Ki [6] [µM] | IC50 [7] [µM] | EC50 [8] [µM] | Log Ki [4]
1 | C=C(C)[C@H]1CN[C@H](C(=O)O)[C@H]1CC(=O)O [KAINIC ACID] | > 100 | > 100 | > 100 | – | – | – | – | -5.42
2 | N[C@H](Cc1c(O)noc1-c1ccccc1)C(=O)O | > 100 | > 100 | > 100 | > 100 | 286 | > 100 | – | –
3 | Cc1onc(O)c1CC(N)C(=O)O (racemic) [(R,S)-AMPA] | – | – | – | – | – | – | – | -6.56

The next lines start with results.

Row | IC50 [1] [µM] | IC50 [2] [µM] | IC50 [3] [µM] | IC50 [5] [µM] | Ki [6] [µM] | IC50 [7] [µM] | EC50 [8] [µM] | Structure (SMILES) | Log Ki [4]
4 | > 100 | > 100 | > 100 | 6 | – | > 100 | 230 | N[C@@H](Cc1c(O)noc1-c1ccccc1)C(=O)O | -6.3
5 | > 100 | > 100 | > 100 | 35 | – | > 100 | 385 | NC(Cc1c(O)noc1-c1ccccc1)C(=O)O (racemic) | –
